The values that follow come from ChEMBL document CHEMBL1134229 (Bioorg Med Chem Lett, 2001).

In test [1] the target is T1, Somatostatin receptor type 4 (Homo sapiens, UniProt P31391). The experiment in a line: Inhibitory constant on human somatostatin receptor 4. An outline of the steps: (§1)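 Competition binding against [¹²⁵I-Tyr¹¹]SRIF-14 on membranes from CHO-K1 cells stably expressing each human SRIF receptor subtype. Method adapted from Shimon et al. Ki is reported.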
The target of test [2] is T2, Somatostatin receptor type 3 (Homo sapiens, UniProt P32745). The experiment in a line: Inhibitory constant on human somatostatin receptor type 3. In short, it runs like this:
as §1

The target of test [3] is T3, Somatostatin receptor type 2 (Homo sapiens, UniProt P30874). The experiment in a line: (§2) Inhibitory constant on human Somatostatin receptor type 2. In kind it is single protein. In short, it runs like this: as §1
T3 sequence (P30874 whole entry): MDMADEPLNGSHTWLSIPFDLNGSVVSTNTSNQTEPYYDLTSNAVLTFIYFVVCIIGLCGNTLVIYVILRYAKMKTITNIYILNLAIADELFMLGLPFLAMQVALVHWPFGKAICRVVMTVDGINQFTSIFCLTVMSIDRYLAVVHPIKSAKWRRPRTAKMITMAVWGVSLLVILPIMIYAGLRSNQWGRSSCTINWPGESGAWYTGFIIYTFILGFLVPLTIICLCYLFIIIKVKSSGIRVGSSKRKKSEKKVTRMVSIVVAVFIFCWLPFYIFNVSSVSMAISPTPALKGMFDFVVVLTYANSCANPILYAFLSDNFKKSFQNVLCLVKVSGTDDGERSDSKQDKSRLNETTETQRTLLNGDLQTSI
Test [4] concerns the target Somatostatin receptor type 1 (Homo sapiens, UniProt P30872). The experiment in a line: Inhibitory constant on human Somatostatin receptor type 1. An outline of the steps:
as §1

Test [5] concerns the target T4, Somatostatin receptor type 5 (Homo sapiens, UniProt P35346). The experiment in a line: Inhibitory constant on human somatostatin receptor 5. In short, it runs like this:
as §1

The target of test [6] is T4, Somatostatin receptor type 5. The experiment in a line: Inhibitory constant on human Somatostatin receptor type 5. In short, it runs like this: as §1
Test [7] has as its target T2, Somatostatin receptor type 3. The experiment in a line: Inhibitory constant on human Somatostatin receptor type 3. An outline of the steps: as §1
Test [8] has as its target T1, Somatostatin receptor type 4. The experiment in a line: Inhibitory constant on human Somatostatin receptor type 4. An outline of the steps: as §1
The target in test [9] is T3, Somatostatin receptor type 2. Described as §2. An outline of the steps:
as §1

In test [10] the target is T4, Somatostatin receptor type 5. The experiment in a line: Agonist activity on human somatostatin receptor 5. It counts as functional. An outline of the steps: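 Confluent CHO-K1 cells expressing human sst₅ were washed in RPMI 1640 with 0.2% BSA at 37 °C, then preincubated 5 min with isobutylmethylxanthine. Cells were then incubated 20 min at 37 °C with forskolin plus increasing agonist concentrations.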

SMILES strings stand for the structures.

T4 sequence (P35346 whole entry): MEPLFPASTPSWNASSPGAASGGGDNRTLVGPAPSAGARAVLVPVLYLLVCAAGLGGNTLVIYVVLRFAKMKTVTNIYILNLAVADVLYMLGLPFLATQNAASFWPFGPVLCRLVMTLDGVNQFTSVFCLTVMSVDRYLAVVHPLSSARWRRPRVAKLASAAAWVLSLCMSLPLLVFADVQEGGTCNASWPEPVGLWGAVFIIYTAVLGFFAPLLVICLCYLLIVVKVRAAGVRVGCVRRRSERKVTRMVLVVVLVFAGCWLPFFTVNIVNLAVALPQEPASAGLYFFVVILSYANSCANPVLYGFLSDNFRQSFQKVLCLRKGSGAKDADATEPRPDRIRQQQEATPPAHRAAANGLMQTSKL
T2 sequence (P32745 whole entry): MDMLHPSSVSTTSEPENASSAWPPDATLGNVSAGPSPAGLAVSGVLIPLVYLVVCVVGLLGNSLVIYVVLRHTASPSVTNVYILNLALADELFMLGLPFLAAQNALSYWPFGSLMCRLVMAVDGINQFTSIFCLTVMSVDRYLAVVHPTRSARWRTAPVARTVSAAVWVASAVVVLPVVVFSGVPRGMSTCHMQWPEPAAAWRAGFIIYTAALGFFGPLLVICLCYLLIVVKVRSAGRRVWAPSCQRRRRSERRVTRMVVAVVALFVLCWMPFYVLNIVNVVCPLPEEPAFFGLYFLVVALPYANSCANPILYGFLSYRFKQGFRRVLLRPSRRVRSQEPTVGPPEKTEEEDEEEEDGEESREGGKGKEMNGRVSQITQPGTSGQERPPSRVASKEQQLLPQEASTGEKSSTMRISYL
Chain of Somatostatin receptor type 1 (P30872 whole entry): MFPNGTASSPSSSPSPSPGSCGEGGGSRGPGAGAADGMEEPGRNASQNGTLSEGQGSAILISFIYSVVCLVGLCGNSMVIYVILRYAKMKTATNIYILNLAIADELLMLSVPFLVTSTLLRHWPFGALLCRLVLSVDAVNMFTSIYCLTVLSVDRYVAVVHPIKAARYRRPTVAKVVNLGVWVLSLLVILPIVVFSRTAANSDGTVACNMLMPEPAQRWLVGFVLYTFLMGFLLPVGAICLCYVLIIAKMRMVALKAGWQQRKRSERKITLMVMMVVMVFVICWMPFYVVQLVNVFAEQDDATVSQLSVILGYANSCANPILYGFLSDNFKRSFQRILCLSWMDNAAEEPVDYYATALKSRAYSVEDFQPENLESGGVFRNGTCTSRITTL
T1 sequence (P31391 whole entry): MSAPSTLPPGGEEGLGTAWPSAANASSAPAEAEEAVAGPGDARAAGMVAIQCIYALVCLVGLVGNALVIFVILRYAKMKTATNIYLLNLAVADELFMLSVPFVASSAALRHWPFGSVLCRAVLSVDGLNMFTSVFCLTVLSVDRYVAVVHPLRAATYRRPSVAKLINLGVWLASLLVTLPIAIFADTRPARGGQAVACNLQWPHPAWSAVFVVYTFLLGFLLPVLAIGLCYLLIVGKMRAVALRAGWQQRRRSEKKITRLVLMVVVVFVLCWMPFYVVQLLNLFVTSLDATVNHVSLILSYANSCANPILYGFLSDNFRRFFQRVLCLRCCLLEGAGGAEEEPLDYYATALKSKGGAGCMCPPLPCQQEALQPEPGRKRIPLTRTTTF

In general, Ki refers to a dissociation constant, usually derived from enzyme kinetics or from competition with a known ligand. Consider `CC(C)(C(=O)NCCc1c[nH]c2ccccc12)c1cn2cc(-c3csc4ccccc34)nc(CCCN)c2n1`, for which the Ki is over 10 µM in [1]; 10 µM in test [2]; 3.2 µM in test [3]; 4 µM in test [4]; 2.3 µM in test [5].

Consider `c1ccc(Cc2nc(-c3ccccc3)cn3cc(-c4ccccc4)nc23)cc1`, for which the inhibitory constant (Ki) in test [6], in test [4], in test [7], in test [8] and in test [9] was over 5 µM each time.

Take `CC(C)(C(=O)NCCN)c1cn2c(n1)C(Cc1c[nH]c3ccccc13)N=C(Cc1ccccc1)C2` (stereo unspecified): the Ki in test [6] was over 1 µM; in test [4], over 10 µM; in test [7], over 10 µM; in test [8], over 10 µM; in test [9] it was over 10 µM.

In the case of `NCCCc1nc(-c2cccc([N+](=O)[O-])c2)cn2cc(-c3ccccc3)nc12`, the Ki in [1] is over 10 µM; in [2], 2.5 µM; in test [3], 7.9 µM; in test [4], 3.4 µM; in test [5], 0.43 µM.

A word on the EC50: it is the concentration at which the effect is half-maximal. For the compound `CC(C)(C(=O)NC1CCCCC1)c1cn2cc(-c3csc4ccccc34)nc(CCCN)c2n1`, the Ki in test [1] is over 10 µM; in [2], 3.7 µM; in test [3], 9.5 µM; in [4], 9.7 µM; in [5] it was 0.36 µM. This compound also yielded an EC50 in [10] of 1.6 µM.

Consider `NCCCc1nc(-c2ccccc2)cn2cc(-c3ccccc3)nc12`, for which the Ki in test [1], in [2], in test [3], in test [4] and in test [5] was over 5 µM each time.

For the compound `NCCCc1nc(-c2csc3ccccc23)cn2cc(-c3ccccc3)nc12`, the Ki in test [1] was found to be 7.2 µM; in test [2], 1.7 µM; in test [3] it was 2.1 µM; in test [4], 2.9 µM; in test [5] it was 0.6 µM.

Regarding `CC(C)(C(=O)NCCc1c[nH]c2ccccc12)c1cn2cc(Cc3ccccc3)nc(CCCN)c2n1`, the inhibitory constant (Ki) in test [1] was 7.2 µM; in [2] it was 1.2 µM; in test [3], 8.6 µM; in test [4] it was 4.6 µM; in test [5], 1.2 µM.

On to `NCCCc1nc(-c2c[nH]c3ccccc23)cn2cc(-c3ccccc3)nc12`, for which the Ki is over 10 µM in test [1]; 3.1 µM in [2]; 6 µM in [3]; 3.3 µM in test [4]; 0.79 µM in test [5].

As to `CCCCNC(=O)C(C)(C)c1cn2cc(-c3csc4ccccc34)nc(CCCN)c2n1`, the Ki in test [1] is over 10 µM; in test [2] it was 8.9 µM; in test [3], over 10 µM; in test [4], over 10 µM; in test [5], 0.54 µM.
